Experimental data from ChEMBL document CHEMBL1133865, “Flavonoids: structural requirements for antiproliferative activity on breast cancer cells” (Bioorg Med Chem Lett, 2001).

Assays:
MCF7 [1] = assay: The compound was tested for antiproliferative activity against MCF-7 human breast cancer cells; In active; assay type: functional, cell-based
In short: (§1)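 MCF-7 human breast cancer cells, MTT assay. Growth inhibition expressed as % of control absorbance after 6 days incubation. IC50 read graphically as the concentration giving a 50% decrease in cell growth. Mean of three experiments; deviations within ±5%.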

MCF7 [2] = assay: The compound was tested for antiproliferative activity against MCF-7 human breast cancer cells; assay type: functional, cell-based; in short: as §1

Row | SMILES | IC50 (MCF7 [1]) | IC50 (MCF7 [2]) [µM]
1 | O=C1CC(c2ccccc2)Oc2c1ccc(O)c2O (stereo not drawn) | Not Active | –
2 | COc1cccc2c1C(=O)CC(c1ccccc1)O2 (stereo not drawn) | – | 35.7
3 | O=C(/C=C/c1ccccc1)c1ccc(O)c(O)c1O | – | 22.2
4 | COc1ccc2c(c1)OC(c1ccccc1)CC2=O (stereo not drawn) | – | 35.7
5 | O=C(/C=C/c1ccccc1)c1ccc(O)cc1O [2',4'-DIHYDROXYCHALCONE] | – | 16.3
6 | O=c1cc(-c2ccccc2)oc2c(O)c(O)ccc12 [7,8-DIHYDROXYFLAVONE] | – | 27.5
7 | COc1cc(OC)c2c(c1)OC(c1ccccc1)CC2=O (stereo not drawn) [DIMETHYLPINOCEMBRIN] | – | 36

Further lines, results first:

Row | IC50 (MCF7 [1]) | IC50 (MCF7 [2]) [µM] | SMILES
8 | – | 29.2 | COc1ccc(O)c(C(=O)/C=C/c2ccccc2)c1
9 | – | > 60 | COc1cc(O)c(C(=O)/C=C/c2ccccc2)c(O)c1
10 | – | 26.8 | COc1ccc(C(=O)/C=C/c2ccccc2)c(O)c1
11 | – | 18.3 | COc1cccc(O)c1C(=O)/C=C/c1ccccc1
12 | – | 28.4 | O=C(/C=C/c1ccccc1)c1ccccc1O [2'-HYDROXYCHALCONE]
13 | – | 20 | COc1cc(O)c(C(=O)/C=C/c2ccccc2)c(OC)c1 [FLAVOKAWAIN B]
